Measurements reported in ChEMBL document CHEMBL2034936, “Discovery and extensive in vitro evaluations of NK-HDAC-1: a chiral histone deacetylase inhibitor as a promising lead” (J Med Chem, 2012).
Calls of active or inactive are those of the source. The calls are words filed in the database; no cut-off is given here.

Columns and labels:
CCRF-CEM = test: Growth inhibition of human CCRF-CEM cells after 72 hrs by MTS assay; assay type: functional
HL-60(TB) = test: cells; assay type: functional; conditions: Homo sapiens, HL-60, 72 h
K562 [1] = test: cells; assay type: functional; conditions: Homo sapiens, K562, 72 h
MOLT-4 = test: Growth inhibition of human MOLT4 cells after 72 hrs by MTS assay; assay type: functional; conditions: MOLT-4, 72 h
SR = test: Growth inhibition of human SR cells after 72 hrs by MTS assay; assay type: functional
A549 [2] = test: cells; assay type: functional; conditions: Homo sapiens, A549, 72 h
EKVX = test: cells; assay type: functional; conditions: Homo sapiens, 72 h
HOP-92 = test: cells; assay type: functional; conditions: Homo sapiens, HOP-92, 72 h
NCI-H226 = test: cells; assay type: functional; conditions: Homo sapiens, NCI-H226, 72 h
NCI-H23 = test: cells; assay type: functional; conditions: Homo sapiens, NCI-H23, 72 h
NCI-H322M = test: Growth inhibition of human NCI-H322M cells after 72 hrs by MTS assay; assay type: functional
NCI-H460 = test: Growth inhibition of human NCI-H460 cells after 72 hrs by MTS assay; assay type: functional; conditions: NCI-H460, 72 h
NCI-H522 = test: cells; assay type: functional; conditions: Homo sapiens, NCI-H522, 72 h
COLO 205 [3] = test: Growth inhibition of human COLO205 cells after 72 hrs by MTS assay; assay type: functional; conditions: COLO 205, 72 h
HCT-116 = test: Growth inhibition of human HCT116 cells after 72 hrs by MTS assay; assay type: functional; conditions: HCT-116, 72 h
HCT-15 = test: cells; assay type: functional; conditions: Homo sapiens, HCT-15, 72 h
HT-29 = test: Growth inhibition of human HT-29 cells after 72 hrs by MTS assay; assay type: functional; conditions: HT-29, 72 h
KM12 = test: cells; assay type: functional; conditions: Homo sapiens, KM12, 72 h
SW-620 [4] = test: cells; assay type: functional; conditions: Homo sapiens, SW-620, 72 h
IGROV-1 = test: cells; assay type: functional; conditions: Homo sapiens, IGROV-1, 72 h
OVCAR-3 [5] = test: cells; assay type: functional; conditions: Homo sapiens, OVCAR-3, 72 h
OVCAR-4 = test: cells; assay type: functional; conditions: Homo sapiens, OVCAR-4, 72 h
OVCAR-5 = test: Growth inhibition of human OVCAR5 cells after 72 hrs by MTS assay; assay type: functional; conditions: OVCAR-5, 72 h
OVCAR-8 = test: cells; assay type: functional; conditions: Homo sapiens, OVCAR-8, 72 h
cells [6] = assay type: functional; conditions: Homo sapiens, NCI/ADR-RES, 72 h
SK-OV-3 = test: cells; assay type: functional; conditions: Homo sapiens, SK-OV-3, 72 h
PC-3 [7] = test: cells; assay type: functional; conditions: Homo sapiens, PC-3, 72 h
DU-145 = test: cells; assay type: functional; conditions: Homo sapiens, DU-145, 72 h
SF-268 = test: cells; assay type: functional; conditions: Homo sapiens, SF-268, 72 h
SF-295 = test: cells; assay type: functional; conditions: Homo sapiens, SF-295, 72 h
SF-539 = test: cells; assay type: functional; conditions: Homo sapiens, SF-539, 72 h
SNB-19 = test: cells; assay type: functional; conditions: Homo sapiens, SNB-19, 72 h
SNB-75 = test: Growth inhibition of human SNB75 cells after 72 hrs by MTS assay; assay type: functional; conditions: SNB-75, 72 h
U-251 = test: cells; assay type: functional; conditions: Homo sapiens, U-251, 72 h
LOX IMVI = test: cells; assay type: functional; conditions: Homo sapiens, 72 h
Malme-3M = test: cells; assay type: functional; conditions: Homo sapiens, 72 h
M14 = test: cells; assay type: functional; conditions: Homo sapiens, M14, 72 h
MDA-MB-435 = test: cells; assay type: functional; conditions: Homo sapiens, MDA-MB-435, 72 h
SK-MEL-2 = test: cells; assay type: functional; conditions: Homo sapiens, SK-MEL-2, 72 h
SK-MEL-28 = test: cells; assay type: functional; conditions: Homo sapiens, SK-MEL-28, 72 h
SK-MEL-5 = test: cells; assay type: functional; conditions: Homo sapiens, SK-MEL-5, 72 h
UACC-257 = test: cells; assay type: functional; conditions: Homo sapiens, UACC-257, 72 h
UACC-62 = test: Growth inhibition of human UACC62 cells after 72 hrs by MTS assay; assay type: functional; conditions: UACC-62, 72 h
786-0 = test: cells; assay type: functional; conditions: Homo sapiens, 786-0, 72 h
A498 = test: cells; assay type: functional; conditions: Homo sapiens, A498, 72 h
ACHN = test: cells; assay type: functional; conditions: Homo sapiens, 72 h
RXF 393 = test: cells; assay type: functional; conditions: Homo sapiens, RXF 393, 72 h
SN12C = test: cells; assay type: functional; conditions: Homo sapiens, 72 h
TK-10 = test: cells; assay type: functional; conditions: Homo sapiens, TK-10, 72 h
UO-31 = test: cells; assay type: functional; conditions: Homo sapiens, UO-31, 72 h
MDA-MB-468 = test: cells; assay type: functional; conditions: Homo sapiens, MDA-MB-468, 72 h
cells [8] = assay type: functional; conditions: Homo sapiens, Hs-578T, 72 h
BT-549 = test: cells; assay type: functional; conditions: Homo sapiens, BT-549, 72 h
T47D = test: cells; assay type: functional; conditions: Homo sapiens, 72 h
Histone deacetylase = test: Inhibition of HDAC in human HeLa cell nuclear extracts using Ac-Arg-Gly-Lys(Ac)-AMC substrate by fluorimetry; assay type: protein assay
MDA-MB-231 [9] = test: cells; assay type: functional; conditions: Homo sapiens, MDA-MB-231, 72 h
MCF7 = test: cells; assay type: functional; conditions: Homo sapiens, MCF7, 48 h
HepG2 = test: cells; assay type: functional; conditions: Homo sapiens, HepG2, 72 h
K562 [10] = test: cells; assay type: functional; conditions: Homo sapiens, K562, 72 h; remark: listed apart in the source
SW-620 [11] = test: cells; assay type: functional; conditions: Homo sapiens, SW-620, 72 h; remark: listed apart in the source
COLO 205 [12] = test: cells; assay type: functional; conditions: Homo sapiens, COLO 205, 72 h
OVCAR-3 [13] = test: cells; assay type: functional; conditions: Homo sapiens, OVCAR-3, 72 h; remark: listed apart in the source
PC-3 [14] = test: cells; assay type: functional; conditions: Homo sapiens, PC-3, 72 h; remark: listed apart in the source
A549 [15] = test: cells; assay type: functional; conditions: Homo sapiens, A549, 72 h; remark: listed apart in the source
MDA-MB-231 [16] = test: cells; assay type: functional; conditions: Homo sapiens, MDA-MB-231, 72 h; remark: listed apart in the source
[17] = target: Histone deacetylase (Homo sapiens) (UniProt Q13547+O15379+Q9UBN7+Q92769+Q9UQL6+Q8WUI4+Q9BY41+Q96DB2+P56524+Q9UKV0+Q969S8); test: Inhibition of HDAC in human MDA-MB-231 cells assessed as stimulation of histone H3 acetylation at 5 uM incubated for 24 hrs by Western blot; assay type: cell-based
How it was run: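 MDA-MB-231 cells in 35-mm dishes, dosed 24 h at graded concentrations, then trypsinized and PBS-washed. Lysed in RIPA (50 mM Tris-HCl pH 7.5, protease and phosphatase inhibitors) for 30 min at 4 °C, then cleared at 12,000g. Lysate, 60 μg protein by BCA, run on SDS-PAGE and PVDF. Blotted with anti-acetyl-histone H3 and HRP anti-rabbit, read by ECL.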

Molecule `CC(C)[C@H](c1nc2ccccc2o1)n1cc(/C=C/C(=O)NO)nn1` has a GI50 (CCRF-CEM) of 0.35 µM, a GI50 (HL-60(TB)) of 0.28 µM and a GI50 (K562 [1]) of 0.28 µM. It also gave a GI50 (MOLT-4) of 0.3 µM, a GI50 (SR) of 0.35 µM and a GI50 (A549 [2]) of 0.3 µM. The GI50 (EKVX) was 0.68 µM, the GI50 (HOP-92) was 0.07 µM and the GI50 (NCI-H226) was 1.3 µM. The GI50 (NCI-H23) was 0.35 µM, the GI50 (NCI-H322M) was 0.25 µM and the GI50 (NCI-H460) was 0.39 µM. It also gave a GI50 (NCI-H522) of 0.13 µM, a GI50 (COLO 205 [3]) of 0.25 µM and a GI50 (HCT-116) of 0.18 µM. It also gave a GI50 (HCT-15) of 0.96 µM, a GI50 (HT-29) of 0.22 µM and a GI50 (KM12) of 0.41 µM. For the same molecule, the GI50 (SW-620 [4]) was 0.29 µM, the GI50 (IGROV-1) was 0.19 µM and the GI50 (OVCAR-3 [5]) was 0.47 µM. For the same molecule, the GI50 (OVCAR-4) was 2.8 µM, the GI50 (OVCAR-5) was 0.4 µM and the GI50 (OVCAR-8) was 0.24 µM. The GI50 (cells [6]) was 0.095 µM, the GI50 (SK-OV-3) was 0.26 µM and the GI50 (PC-3 [7]) was 0.28 µM. It also gave a GI50 (DU-145) of 0.35 µM, a GI50 (SF-268) of 0.63 µM and a GI50 (SF-295) of 0.31 µM. It also gave a GI50 (SF-539) of 0.75 µM, a GI50 (SNB-19) of 0.85 µM and a GI50 (SNB-75) of 0.41 µM. It also gave a GI50 (U-251) of 0.34 µM, a GI50 (LOX IMVI) of 0.16 µM and a GI50 (Malme-3M) of 0.063 µM. For the same molecule, the GI50 (M14) was 0.41 µM, the GI50 (MDA-MB-435) was 0.24 µM and the GI50 (SK-MEL-2) was 0.35 µM. For the same molecule, the GI50 (SK-MEL-28) was 0.52 µM, the GI50 (SK-MEL-5) was 0.25 µM and the GI50 (UACC-257) was 0.23 µM. For the same molecule, the GI50 (UACC-62) was 0.4 µM, the GI50 (786-0) was 0.34 µM and the GI50 (A498) was 0.26 µM. For the same molecule, the GI50 (ACHN) was 0.47 µM, the GI50 (RXF 393) was 0.35 µM and the GI50 (SN12C) was 0.79 µM. It also gave a GI50 (TK-10) of 0.16 µM, a GI50 (UO-31) of 0.23 µM and a GI50 (MDA-MB-468) of 0.25 µM. The GI50 (cells [8]) was 1.3 µM, the GI50 (BT-549) was 0.28 µM and the GI50 (T47D) was 0.5 µM. It also gave an IC50 (Histone deacetylase) of 0.031 µM, a GI50 (MDA-MB-231 [9]) of 0.91 µM and a GI50 (MCF7) of 0.45 µM.
Work on `O=C(/C=C/c1cn(C/C=C/c2ccccc2)nn1)NO` yielded a GI50 (HepG2) of 3.2 µM, a GI50 (K562 [10]) of 0.55 µM and a GI50 (SW-620 [11]) of 0.48 µM. The GI50 (COLO 205 [12]) was 1.1 µM, the GI50 (OVCAR-3 [13]) was 1.1 µM and the GI50 (PC-3 [14]) was 1.3 µM. It also gave an IC50 (Histone deacetylase) of 0.104 µM and a GI50 (A549 [15]) of 1.9 µM.
For `NC(=O)CCC(c1nc2ccccc2o1)n1cc(/C=C/C(=O)NO)nn1` (racemic), the GI50 (HepG2) was 14 µM, the GI50 (MDA-MB-231 [16]) was 9.5 µM and the IC50 (Histone deacetylase) was 0.049 µM. The GI50 (A549 [15]) was 21.8 µM.
`O=C(O)CC(c1nc2ccccc2o1)n1cc(/C=C/C(=O)NO)nn1` (racemic) gave a GI50 (HepG2) of over 20 µM, a GI50 (MDA-MB-231 [16]) of over 20 µM and an IC50 (Histone deacetylase) of 0.14 µM. It also gave a GI50 (A549 [15]) of over 20 µM.
`O=C(O)CCC(c1nc2ccccc2o1)n1cc(/C=C/C(=O)NO)nn1` (racemic) gave a GI50 (HepG2) of over 20 µM, a GI50 (MDA-MB-231 [16]) of over 20 µM and an IC50 (Histone deacetylase) of 0.333 µM. The GI50 (A549 [15]) was over 20 µM.
Work on `O=C(/C=C/c1cn(Cc2nc3ccccc3[nH]2)nn1)NO` yielded a GI50 (HepG2) of over 20 µM, an IC50 (Histone deacetylase) of 0.178 µM and a GI50 (A549 [15]) of over 20 µM.
With `O=C(/C=C/c1cn(Cc2nc3ccccc3o2)nn1)NO` the GI50 (HepG2) was 6.1 µM, the GI50 (K562 [10]) was 0.72 µM and the GI50 (SW-620 [11]) was 1.2 µM. The GI50 (COLO 205 [12]) was 1.1 µM, the GI50 (OVCAR-3 [13]) was 1.9 µM and the GI50 (PC-3 [14]) was 1.6 µM. For the same molecule, the GI50 (MDA-MB-231 [16]) was 1.4 µM, the “histone H3 acetylation activity (active/not active)” value [17] was “Active” and the IC50 (Histone deacetylase) was 0.105 µM. It also gave a GI50 (A549 [15]) of 4.7 µM.
